Laboratory results published in PMC3056322 (Journal of the American Chemical Society, 2010).
Non-standard residues stand in square brackets, D forms with d. Residues, ends and D or L forms follow the SMILES beside them. pS = N[C@@H](COP(=O)(O)O)C(=O)O

T1: FFpSPR substrate phosphopeptide (SMILES CC(=O)N[C@@H](Cc1ccccc1)C(=O)N[C@@H](Cc1ccccc1)C(=O)N[C@@H](COP(=O)(O)O)C(=O)N1CCC[C@H]1C(=O)N[C@@H](CCCNC(=N)N)C(N)=O)
T1 chain: Ac-FF[pS]PR-NH2

T2: cis-locked alkene isostere inhibitor (also: pSer-Pro amide replaced by (Z)CH=C alkene isostere)
T2 chain: Ac-FF[pS]PR-NH2

T3: trans-locked alkene isostere inhibitor (also: pSer-Pro amide replaced by (E)CH=C alkene isostere)
T3 chain: Ac-FF[pS]PR-NH2


How the values were obtained:
[1] = biological target: T4, Pin1-PPIase (truncated human Pin1 construct omitting the WW domain) (Homo sapiens, UniProt Q13526); assay: Natural abundance 13C CPMG relaxation dispersion of ligand with Pin1-PPIase; type: binding
[2] = biological target: T4, Pin1-PPIase (truncated human Pin1 construct omitting the WW domain); assay: 15N–1H chemical shift perturbation ligand titration; type: binding
How it was run: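 Pin1-PPIase was titrated with the test compound, and the protein's amide 15N–1H chemical shift perturbations were followed. Kd was obtained by fitting the resulting binding isotherms.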

[3] = biological target: T4, Pin1-PPIase (truncated human Pin1 construct omitting the WW domain); assay: 2-D 1H–1H EXSY of cis–trans isomerization with Pin1-PPIase; type: biochemical; settings: 1H–1H EXSY of attached P4 Hδ protons
How it was run: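 2-D 1H–1H EXSY was run on an acetylated, amidated phospho-Ser-Pro pentapeptide substrate with Pin1-PPIase. Enzyme levels relative to ligand were raised up to 20%. Cis–trans exchange rate and cis population were taken from the EXSY data.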

[4] = biological target: T1, FFpSPR substrate phosphopeptide; assay: NMR chemical shift titration
[5] = biological target: T2, cis-locked alkene isostere inhibitor; assay: NMR chemical shift titration
[6] = biological target: T3, trans-locked alkene isostere inhibitor; assay: NMR chemical shift titration
[7] = side-chain P4-Cδ, 1% Pin1-PPIase, two-state fit

T4 sequence (Q13526 50-163 limits assumed): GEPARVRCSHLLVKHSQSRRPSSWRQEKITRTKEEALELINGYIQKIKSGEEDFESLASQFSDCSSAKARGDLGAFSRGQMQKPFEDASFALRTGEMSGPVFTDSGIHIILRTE

Row | Molecule | kex ([1]; P4-Cα and F1-Cα, 1% Pin1-PPIase) [s⁻¹] | C-terminal R5-Cα dispersion ([1]; R5-Cα, 1% Pin1-PPIase) | kex [1, 7] [s⁻¹] | pminor [1, 7] [%] | 13C dispersion at lower temperature ([1]; with Pin1-PPIase, lower temperature) | Kd [2] [µM] | pCIS ([3]; cis population) [%] | kex,CIS/TRANS ([3]; cis–trans isomerization) [s⁻¹] | Kd [4] [µM] | Kd [5] [µM] | Kd [6] [µM]
1 | CC(=O)N[C@@H](Cc1ccccc1)C(=O)N[C@@H](Cc1ccccc1)C(=O)N[C@@H](COP(=O)(O)O)C(=O)N1CCC[C@H]1C(=O)N[C@@H](CCCNC(=N)N)C(N)=O [FFpSPR, Ac-Phe-Phe-pSer-Pro-Arg-NH2] (Ac-FF[pS]PR-NH2) | 200 to 800 | strong dispersion | 85 ± 9 | 17 ± 4 | decrease in FFpSPR dispersion | 203 ± 46 | 12 ± 2 | 87 ± 4 |  |  | 
2 | Pin1 PPIase domain (protein) PARVRCSHLLVKHSQSRRPSSWRQEKITRTKEEALELINGYIQKIKSGEEDFESLASQFSDCSSAKARGDLGAFSRGQMQKPFEDASFALRTGEMSGPVFTDSGIHIILRTE |  |  |  |  |  |  |  |  | 203 | 7 | 78
